Calls of active or inactive are those of the source. No cut-off for these calls is given here.
Columns and labels:
[1] = Metabolic stability of compound in human serum assessed as half life incubated for >10 mins measured after 90 mins by HPLC analysis; type: ADME, cell-free
[2] = biological target: T1, NAD-dependent protein deacetylase sirtuin-1 (Homo sapiens) (UniProt Q96EB6); test: Inhibition of human N-terminal GST-tagged SIRT1 (193 to 741 residues) expressed in Escherichia coli preincubated with NAD+ for 30 mins using Ac-Gln-Pro-Lys-Lys(Ac)-AMC (oxo-10) as substrate at 1 to 100 uM measured after 90 mins by fluorescence assay; details: dose microM 1-100, time 120.0 min
T1 sequence (whole entry): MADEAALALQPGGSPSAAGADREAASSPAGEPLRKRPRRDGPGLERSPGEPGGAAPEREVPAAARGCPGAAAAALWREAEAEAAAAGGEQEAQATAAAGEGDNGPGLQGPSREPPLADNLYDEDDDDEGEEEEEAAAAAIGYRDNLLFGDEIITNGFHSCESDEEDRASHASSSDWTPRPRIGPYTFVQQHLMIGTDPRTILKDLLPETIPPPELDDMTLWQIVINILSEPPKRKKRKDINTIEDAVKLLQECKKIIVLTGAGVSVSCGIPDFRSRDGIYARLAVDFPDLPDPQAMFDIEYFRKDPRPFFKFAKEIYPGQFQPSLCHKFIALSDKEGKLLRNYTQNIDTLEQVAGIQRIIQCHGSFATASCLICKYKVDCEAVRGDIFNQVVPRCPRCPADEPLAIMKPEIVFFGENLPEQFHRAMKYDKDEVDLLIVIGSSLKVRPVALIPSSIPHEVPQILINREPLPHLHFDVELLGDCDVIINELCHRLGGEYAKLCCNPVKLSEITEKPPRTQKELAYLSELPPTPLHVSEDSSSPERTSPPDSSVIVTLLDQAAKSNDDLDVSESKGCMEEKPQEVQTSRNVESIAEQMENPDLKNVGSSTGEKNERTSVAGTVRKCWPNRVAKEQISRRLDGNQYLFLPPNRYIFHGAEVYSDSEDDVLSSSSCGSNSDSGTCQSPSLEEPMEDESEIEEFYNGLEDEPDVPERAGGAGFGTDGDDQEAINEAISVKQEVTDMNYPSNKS
Procedure, shortened: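 Recombinant SIRT1 (100 nM) preincubated 30 min with compound, either with or without NAD+ (500 μM), before the fluorogenic deacetylation read-out. Single-dose %-inhibition. Two independent experiments in duplicate, standard deviation.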

[3] = biological target: T2, NAD-dependent protein deacetylase sirtuin-2 (Homo sapiens, UniProt Q8IXJ6); test: Inhibition of human C-terminal His-tagged SIRT2 (50 to 356 residues) expressed in Escherichia coli using Ac-Gln-Pro-Lys-Lys(pro)-AMC (oxo-11) as substrate by fluorescence assay
T2 sequence (Q8IXJ6 whole entry): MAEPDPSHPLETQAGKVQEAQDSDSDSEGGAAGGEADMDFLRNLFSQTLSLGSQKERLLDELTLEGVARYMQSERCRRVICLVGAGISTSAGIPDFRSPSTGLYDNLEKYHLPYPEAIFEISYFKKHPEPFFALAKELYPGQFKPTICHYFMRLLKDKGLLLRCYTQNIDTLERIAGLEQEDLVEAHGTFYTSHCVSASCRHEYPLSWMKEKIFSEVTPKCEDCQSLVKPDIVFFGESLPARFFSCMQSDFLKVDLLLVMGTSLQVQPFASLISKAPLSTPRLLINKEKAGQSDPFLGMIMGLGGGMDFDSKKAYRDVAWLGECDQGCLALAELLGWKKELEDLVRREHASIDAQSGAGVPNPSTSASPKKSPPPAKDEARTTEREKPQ

[4] = biological target: T3, NAD-dependent protein deacetylase sirtuin-1 (Homo sapiens, UniProt Q96EB6); test: Inhibition of human recombinant N-terminal GST-tagged SIRT1 (193 to 741 residues) expressed in Escherichia coli using Ac-Gln-Pro-Lys-Lys(Ac)-AMC (oxo-10) as substrate by fluorescence assay
T3 sequence (Q96EB6 whole entry): T1 sequence (whole entry)

[5] = biological target: T4, NAD-dependent protein deacetylase sirtuin-3, mitochondrial (Homo sapiens) (UniProt Q9NTG7); test: Inhibition of human N-terminal GST-tagged SIRT3 (102 to 399 residues) expressed in Escherichia coli using Ac-Gln-Pro-Lys-Lys(but)-AMC (oxo-12) as substrate at 100 uM by fluorescence assay relative to control
T4 sequence (whole entry): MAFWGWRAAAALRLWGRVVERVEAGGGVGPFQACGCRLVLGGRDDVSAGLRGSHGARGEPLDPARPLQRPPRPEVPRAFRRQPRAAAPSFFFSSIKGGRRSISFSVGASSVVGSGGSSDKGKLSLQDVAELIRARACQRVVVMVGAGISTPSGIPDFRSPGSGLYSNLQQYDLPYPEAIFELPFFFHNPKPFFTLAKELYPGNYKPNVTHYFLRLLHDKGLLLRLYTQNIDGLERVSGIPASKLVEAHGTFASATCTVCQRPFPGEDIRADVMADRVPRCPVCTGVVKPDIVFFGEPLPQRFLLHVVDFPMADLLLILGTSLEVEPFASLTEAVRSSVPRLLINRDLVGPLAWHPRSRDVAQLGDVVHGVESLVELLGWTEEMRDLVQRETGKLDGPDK

[6] = biological target: T5, NAD-dependent protein deacetylase sirtuin-2 (Homo sapiens) (UniProt Q8IXJ6); test: Inhibition of human recombinant C-terminal His-tagged SIRT2 (50 to 356 residues) deacetylation activity in presence of substrate and NAD+ incubated for 60 mins measured after 90 mins by fluorescence assay
T5 sequence (whole entry): T2 sequence (Q8IXJ6 whole entry)
Procedure, shortened: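 Recombinant SIRT2 (100 nM or 250 nM) incubated with fluorogenic thioacyl or oxo lysine-AMC substrates plus NAD+. Deacylation read by fluorescence. Two independent experiments in duplicate, standard deviation.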

[7] = biological target: T1, NAD-dependent protein deacetylase sirtuin-1 (Homo sapiens); test: Inhibition of human recombinant N-terminal GST-tagged SIRT1 (193 to 741 residues) deacetylation activity in presence of substrate and NAD+ at 15 uM after 15 to 60 mins by reversed-phase UPLC-MS analysis; details: time min 15-60
[8] = biological target: T1, NAD-dependent protein deacetylase sirtuin-1 (Homo sapiens); test: Inhibition of human N-terminal GST-tagged SIRT1 (193 to 741 residues) expressed in Escherichia coli preincubated without NAD+ for 30 mins using Ac-Gln-Pro-Lys-Lys(Ac)-AMC (oxo-10) as substrate at 1 to 100 uM measured after 90 mins by fluorescence assay; details: dose microM 1-100, time 30.0 min
[9] = biological target: T1, NAD-dependent protein deacetylase sirtuin-1 (Homo sapiens); test: Inhibition of human recombinant N-terminal GST-tagged SIRT1 (193 to 741 residues) deacetylation activity in presence of substrate and NAD+ at 15 uM after 60 mins by reversed-phase UPLC-MS analysis relative to control
[10] = biological target: T1, NAD-dependent protein deacetylase sirtuin-1 (Homo sapiens); test: Inhibition of SIRT1 in HEK293 cells assessed as increase in p53 acetylation co-treated with TSA at 25 uM for 6 hrs by western blot analysis; type: cell-based
Procedure, shortened: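 HEK293 cells exposed 6 h to compound at 25 μM together with TSA (1 μM). Whole-cell lysates immunoblotted for Ac-p53 (K382) and total p53. Ratio Ac-p53/p53 normalized to DMSO control. Two independent experiments in duplicate, SEM.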

[11] = biological target: T1, NAD-dependent protein deacetylase sirtuin-1 (Homo sapiens); test: Inhibition of human recombinant N-terminal GST-tagged SIRT1 (193 to 741 residues) deacetylation activity in presence of substrate and NAD+ at 15 uM after 30 mins by reversed-phase UPLC-MS analysis relative to control

Row | half-life [1] [min] | inhibition [2] | IC50 [3] [nM] | IC50 [4] [nM] | inhibition [5] [%] | inhibition [6] | inhibition [7] | inhibition [8] | inhibition [9] [%] | inhibition [10] | inhibition [11] [%] | SMILES
1 | 420 | inactive | 2200 | 510 | 19 | inactive | Active | inactive |  |  |  | CCC(=S)NCCCC[C@H](NC(=O)OCc1ccccc1)C(=O)N[C@@H](Cc1c[nH]c2ccccc12)C(=O)NC(C)C
2 | > 420 | Active |  |  |  | inactive |  |  | 7 | Active | 3 | CC(=S)NCCCC[C@H](NC(=O)OCc1ccccc1)C(=O)N[C@@H](Cc1c[nH]c2ccccc12)C(=O)NC(C)C
